Most compounds without a hit are left out; they make up all but 2.4% or so of the library.
Efa HMGR inh = blocks class II HMG-CoA reductase of Enterococcus faecalis. inhibition, % at 10 µM. purified E. faecalis HMGR, NADPH absorbance 340 nm kinetic. actives 0.41% (n = 190,000). AID 1066;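 active means inhibition above a set limit, the median over all tested compounds plus 3 SD, cut at about 9.5% in these data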;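 further: enzyme runs in reverse so mevalonate oxidation gives rising NADPH absorbance; 0% = complete reaction with DMSO and 100% = background rate lacking mevalonate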
EP2 mod = modulators of human EP2 prostaglandin E2 receptor; P43116; EP2-expressing cells, cAMP HTRF FRET, PGE2 co-stimulation; induction, % at 25 µM; actives 0.83% (n = 260,000); AID 940;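 active means compounds whose cAMP rise, as percent of the full-agonist control response, exceeds 60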;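 further: rat C6 glioma line stably carrying human EP2 under a CMV promoter; the protocol text gives 20 µM as final concentration; 100% = response of wells given 1 µM PGE2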
Target sequence (P43116 whole entry, looked up): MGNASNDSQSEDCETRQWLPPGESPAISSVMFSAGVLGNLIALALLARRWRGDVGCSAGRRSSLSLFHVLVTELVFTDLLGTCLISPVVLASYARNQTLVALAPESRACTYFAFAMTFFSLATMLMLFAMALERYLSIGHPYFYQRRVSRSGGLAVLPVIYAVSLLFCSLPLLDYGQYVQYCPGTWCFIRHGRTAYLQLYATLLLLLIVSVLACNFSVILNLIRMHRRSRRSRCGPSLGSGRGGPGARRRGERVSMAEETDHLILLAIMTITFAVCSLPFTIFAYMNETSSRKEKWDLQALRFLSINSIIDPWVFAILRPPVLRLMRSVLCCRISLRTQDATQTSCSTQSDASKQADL
PGE2 EP2 inh = inhibitors of human EP2 prostaglandin E2 receptor | C6 glioma cells expressing human EP2, cAMP TR-FRET; cells stimulated with saturating PGE2 | inhibition, % at 25 µM | actives 0.52% (n = 260,000) | AID 1422;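 active means percent inhibition above 40 after rounding to a whole number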;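 further: rat C6 glioma host cells with rolipram phosphodiesterase inhibitor present; the protocol text gives 20 µM as final concentration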
MT stabilize HCS = stabilizes microtubules in HeLa cells; actives 0.83% (n = 200,000); HeLa tubulin immunostaining HCS, 24 h; share of cells brighter than vehicle mean+2SD; % tubulin-high responders, % at 10 µM;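 active means plate Z-score above 3 for both tubulin-high and condensed-nucleus cell shares, with cell loss under 80%, at 10 µM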;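 further: anti alpha tubulin signal scored within the nucleus-defined area of each cell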
TbHK1 inh = T. brucei hexokinase 1 inhibition; recombinant TbHK1, G6PDH-coupled NADH A340; inhibition, % at 10 µM; actives 0.11% (n = 220,000); AID 1430;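 active means inhibition of 50% or more in the single-dose primary screen; inactive means inhibition below 50%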
bCat nuc transl = alters nuclear translocation of beta-catenin in HeLa cells. immunofluorescence imaging. nuclear translocation activity, % at 5 µM. actives 0.3% (n = 190,000). AID 1665;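 active means nuclear translocation activity above 50% at 5 µM, with a well cell count of 50 or more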;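 further: per-cell ratio of nuclear to cytoplasmic median beta-catenin stain intensity; plate controls were DMSO negative control for no effect and GSK-3 inhibitor IX positive control for full effect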
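Test system: human HeLa cell line; Doses: 5 µM primary, 0.02–20 µM confirmation; Incubation: 24 h compound exposure, 37°C; Detection: beta-catenin immunofluorescence imaging with DAPI; Read-out: beta-catenin nuclear/cytoplasmic ratio, % activation.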
An asterisk follows results filed as active; / = no result shown.

SMILES	Efa HMGR inh	EP2 mod	PGE2 EP2 inh	MT stabilize HCS	TbHK1 inh	bCat nuc transl
CN(Cc1ccccc1)C(=O)CC(c1ccccc1)c1cc(Cl)ccc1O (stereo not given)	-2	61*	/	2	-7	1
CSc1cnn(-c2ccccc2)c(=O)c1SC	1	3	42*	4	-9	-1
Cc1sc2nc(SCc3ccccc3)n(Cc3ccco3)c(=O)c2c1C	-2	21	5	3	-8	0
CCOc1ccccc1C1Nc2ccccc2-c2cc(C)nn21 (stereo not given)	/	62*	13	/	/	/
COc1ccc(-c2nn(-c3ccccc3)cc2/C=N/NC(N)=S)cc1OC	2	7	7	27*	0	/
Cc1ccc(-n2nc(C)c(C(=O)O)n2)c(C)c1	-2	22	8	11	1	-2
Nc1nnc(CCOCCc2nnc(N)s2)s1	/	-8	4	/	/	/
Cc1ccc(C(=O)Nc2ncc([N+](=O)[O-])s2)cc1C	/	-82	14	/	/	/
CCOc1ccccc1NC(=O)c1sc(NC(=O)C(C)C)c(C(=O)OC)c1C	/	14	9	/	/	/
C[n+]1c(/C=C2/Sc3ccccc3N2CCCS(=O)(=O)[O-])ccc2ccccc21	/	-72	12	/	/	/
CCc1nc(N2CCCCC2C)c2oc3ccccc3c2n1 (stereo not given)	-5	48	3	31*	0	114*
COc1ccccc1-c1cc(C(F)(F)F)nc(S(=O)(=O)CCCC(=O)N2CCOCC2)n1	0	17	13	20	-14	-2
COc1cc(/C=C2/C(=O)c3cccc([N+](=O)[O-])c3C2=O)c(Br)cc1O	4	-96	49*	3	23	1
O=C(c1cccc(N2CCCCS2(=O)=O)c1)N1CCCCC1c1nc2ccccc2[nH]1 (stereo not given)	/	0	/	/	/	/
O=CN/C=C/c1cc(O)ccc1O	/	-44	111*	/	3	3
Cc1onc(-c2ccccc2)c1C(=O)Nc1sc2c(c1C#N)CCC2	-1	18	9	20*	-4	1
COc1ccc(C(=O)/C=C2/c3ccccc3CC(C)(C)N2C)cc1	-2	-50	/	28*	-7	/
COc1ccc(-n2nc3cc(C)c(NS(=O)(=O)c4ccccc4)cc3n2)cc1	/	-14	13	/	/	/
COc1ccccc1N1C(=O)C=C(Sc2nc(C)cc(C)n2)C1=O	/	-61	42*	/	2	0
Cc1cc(N2CCN(Cc3cn(C)nc3-c3ccccc3F)CC2)cc(C)n1	-1	-24	3	21*	1	69*
COc1ccc(-c2nc3c4ccccc4ccn3c2CN2CCCCC2)cc1OC	/	64*	9	/	-19	0
Cc1cc(C(=O)COC(=O)Cc2n[nH]c(=O)c3ccccc23)c(C)n1-c1ccc2c(c1)OCO2	-1	10	7	2	-2	0
COc1ccc(C2C(C(C)=O)=C(Nc3ccccc3)CC(C)(O)C2C(C)=O)cc1OC (stereo not given)	14*	22	9	2	-36	0
O=C(CSc1nc(-c2ccco2)cc(C(F)(F)F)n1)Nc1ccc2c(c1)OCO2	5	-45	7	29*	4	3
O=C(Nc1nc2ccccc2s1)c1ccc2c(c1)OCCO2	/	-55	27	/	/	/
SMILES	Efa HMGR inh	EP2 mod	PGE2 EP2 inh	MT stabilize HCS	TbHK1 inh	bCat nuc transl
CCc1ccc2[nH]c(=O)c(CN(Cc3cccs3)C(CC)c3nnnn3C(C)(C)CC)cc2c1 (stereo not given)	/	61*	11	/	/	/
O=C1OC(c2ccc(O)c(-c3ccccc3)c2)(c2ccc(O)c(-c3ccccc3)c2)c2c(Cl)c(Cl)c(Cl)c(Cl)c21	/	4	47*	/	/	/
CCc1ccc(NC(=S)NNC(=O)c2ccccc2OC(F)F)cc1	1	8	7	16*	7	13
CN(C(=O)CN1CCC(n2cnc3cccnc32)CC1)C1CCCCC1	/	-43	-1	/	/	/
CCC(=O)n1nc(-c2ccco2)nc1N	-8	19	19	4	1	-2
CCN1CCN(c2cc(C)c3cc(NC(=O)c4ccncc4)ccc3n2)CC1	-11	-16	14	2	-32	1
CCN(Cc1ccccc1)S(=O)(=O)c1ccc(NC(=O)c2cnccn2)cc1	/	-52	8	/	/	/
CC1CC(C)CN(C(=O)CN2C(=O)N3CCN=C3c3ccccc32)C1 (stereo not given)	/	-100	17	/	/	/
CCc1ccc2[nH]c(=O)c(CN(Cc3ccccc3OC)Cc3nnnn3C(C)(C)CC)cc2c1	/	61*	22	/	/	/
O=C(COC(=O)c1ccccn1)Nc1ccc(Cl)cc1Cl	/	-69	5	/	/	/
C(=N\Nc1nc2ccccc2[nH]1)/c1ccccc1	-4	-19	10	/	-40	0
COc1ccc2cc(CN(Cc3ccc4c(c3)OCO4)C(=O)Nc3ccc(Cl)cc3)c(=O)[nH]c2c1	/	-17	8	/	/	/
O=C(Nc1ccncc1)C1CCCN(S(=O)(=O)c2cccc3cccnc23)C1 (stereo not given)	-7	4	10	22*	1	88*
Cc1cc2ccccc2n2c(=O)n(CCNC(=O)C(C)N3CCCC3=O)nc12 (stereo not given)	/	-28	8	/	/	/
COc1ccc(NC(=O)c2ccco2)cc1NC(=O)c1ccc(C(C)C)cc1	/	-44	5	/	/	/
O=C1c2ccccc2C(=O)c2c1ccc(N1C(=O)c3ccccc3C1=O)c2-c1c(N2C(=O)c3ccccc3C2=O)ccc2c1C(=O)c1ccccc1C2=O	/	0	45*	/	/	/
Cc1c(C(=O)N2CCOCC2)sc(NC(=O)C2CC2)c1C#N	/	9	17	/	/	/
Cc1c(C(=O)O)sc(=S)n1-c1ccc(Cl)cc1	-1	10	7	2	-16	-1
Cc1cc(C)c2cc(CN(Cc3cccs3)C(c3nnnn3C(C)(C)C)C(C)C)c(=O)[nH]c2c1 (stereo not given)	/	61*	14	/	/	/
C[C@]12CCC(=O)C=C1CC[C@@H]1[C@@H]2[C@@H](O)C[C@@]2(C)[C@H]1CC[C@]2(O)C(=O)COC(=O)CCC(=O)O	0	33	15	1	2	-9
C[C@H](NCCN(C)C)[C@@H]1CC[C@@H]2[C@H]3CCc4cc(O)ccc4[C@@H]3CC[C@]21C	/	-33	53*	/	/	/
CN(CCOc1ccccc1)Cc1cnc(N2CCCCC2)nc1	/	-38	8	/	/	/
CCOC(=O)Cc1[nH]nc2c1C(c1cccs1)C(C#N)=C(N)O2 (stereo not given)	/	-76	15	/	/	/
CCN(C(=O)Cn1cc(C(F)(F)F)ccc1=O)c1c(N)n(Cc2ccccc2)c(=O)[nH]c1=O	16*	7	10	1	1	-3
CC1(C)CC(=O)C2=C(C1)Nc1cc3c(cc1C2c1ccc(Cl)cc1)OCO3 (stereo not given)	/	-29	5	/	/	/
Cc1cc(N2CCOCC2)nc(SCC(=O)OCc2ccccc2)n1	11*	-4	6	2	-8	0
CCN(CC)C(=O)/C(=C/c1ccc2c(c1)OCO2)NC(=O)c1ccco1	/	-56	11	/	/	/

From PubChem BioAssay
